Assay results taken from ChEMBL document CHEMBL4251636, “Design, synthesis and biological evaluations of novel pyridone-thiazole hybrid molecules as antitumor agents” (Eur J Med Chem, 2018).

What was measured:
Huh-7 = assay: Antiproliferative activity against human HuH7 cells after 72 hrs by MTT assay; type: functional, cell-based; conditions: Huh-7, 72 h
In short: (§1)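 Cells grown to log phase in RPMI 1640 with 10% FBS, seeded at 2×10^4 cells/mL and incubated 24 h at 37 °C, 5% CO2. Compounds added, then 72 h at 37 °C. MTT (5 mg/mL stock) for 4 h, formazan dissolved in DMSO, absorbance read at 570 nm. Triplicate wells per concentration, three independent experiments. IC50 is the concentration giving 50% growth inhibition versus untreated control, reported as mean ± S.E.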

HCT-116 [1] = assay: Antiproliferative activity against human HCT116 cells after 72 hrs by MTT assay; type: functional, cell-based; conditions: HCT-116, 72 h; in short: as §1
MGC-803 [2] = assay: Antiproliferative activity against human MGC803 cells after 72 hrs by MTT assay; type: functional, cell-based; conditions: MGC-803, 72 h; in short: as §1
MGC-803 [3] = assay: Potency index, ratio of 5-Fluorouracil IC50 to compound IC50 for antiproliferative activity against human MGC803 cells; type: functional
HCT-116 [4] = assay: Potency index, ratio of 5-Fluorouracil IC50 to compound IC50 for antiproliferative activity against human HCT116 cells; type: functional

What does the source list for CC(=O)c1sc(N/N=C2/C=C(Nc3ccc(C)cc3)C(Nc3ccc(C)cc3)=NC2=O)nc1C?
IC50 (Huh-7): 72 µM; IC50 (HCT-116 [1]): 52.7 µM; IC50 (MGC-803 [2]): 75.5 µM

With CC(=O)c1sc(N/N=C2/C=C(Nc3ccc(Br)cc3)C(Nc3ccc(Br)cc3)=NC2=O)nc1C as the compound, how does the IC50 (Huh-7) read?
Its IC50 is 17.9 µM.

And the IC50 (HCT-116 [1])?
The IC50 was 13.2 µM.

And the IC50 (MGC-803 [2])?
The IC50 was 9.12 µM.

Which results are given for CC(=O)c1sc(N/N=C2/C=C(Nc3cccc(Cl)c3)C(Nc3cccc(Cl)c3)=NC2=O)nc1C?
IC50 (Huh-7): > 128 µM; IC50 (HCT-116 [1]): 10.6 µM; IC50 (MGC-803 [2]): 5.18 µM

Which results are given for CC(=O)c1sc(N/N=C2/C=C(Nc3ccccc3Cl)C(Nc3ccccc3Cl)=NC2=O)nc1C?
Ratio IC50 (MGC-803 [3]): 8.1; IC50 (Huh-7): 21.5 µM; IC50 (HCT-116 [1]): 8.17 µM; IC50 (MGC-803 [2]): 3.15 µM; Ratio IC50 (HCT-116 [4]): 1.4

With COc1cccc(NC2=C/C(=N/Nc3nc(C)c(C(C)=O)s3)C(=O)N=C2Nc2cccc(OC)c2)c1 as the compound, how does the IC50 (Huh-7) read?
The IC50 was over 128 µM.

What about the IC50 (HCT-116 [1]) of the same compound?
Its IC50 is over 128 µM.

What about the IC50 (MGC-803 [2]) of the same compound?
Its IC50 is over 128 µM.

What does the source list for CC(=O)c1sc(N/N=C2/C=C(Nc3ccccc3)C(Nc3ccccc3)=NC2=O)nc1C?
IC50 (Huh-7): 19.1 µM; IC50 (HCT-116 [1]): 25.3 µM; IC50 (MGC-803 [2]): 13.5 µM

With COc1ccc(NC2=C/C(=N/Nc3nc(C)c(C(C)=O)s3)C(=O)N=C2Nc2ccc(OC)cc2)cc1 as the compound, how does the IC50 (Huh-7) read?
Its IC50 is over 128 µM.

And the IC50 (HCT-116 [1])?
Its IC50 is over 128 µM.

And the IC50 (MGC-803 [2])?
The IC50 was 82.6 µM.

How did the IC50 (Huh-7) turn out when CC(=O)c1sc(N/N=C2/C=C(Nc3cccc(Br)c3)C(Nc3cccc(Br)c3)=NC2=O)nc1C was run?
Its IC50 is over 128 µM.

And the IC50 (HCT-116 [1])?
The IC50 was 22.2 µM.

And the IC50 (MGC-803 [2])?
Its IC50 is 21.6 µM.

With CC(=O)c1sc(N/N=C2/C=C(Nc3ccccc3C)C(Nc3ccccc3C)=NC2=O)nc1C as the compound, how does the IC50 (Huh-7) read?
The IC50 was over 128 µM.

And the IC50 (HCT-116 [1])?
The IC50 was over 128 µM.

What about the IC50 (MGC-803 [2]) of the same compound?
Its IC50 is 45 µM.

What does the source list for COc1ccccc1NC1=C/C(=N/Nc2nc(C)c(C(C)=O)s2)C(=O)N=C1Nc1ccccc1OC?
IC50 (Huh-7): 20.6 µM; IC50 (HCT-116 [1]): 85.4 µM; IC50 (MGC-803 [2]): 51.1 µM

With CC(=O)c1sc(N/N=C2/C=C(Nc3ccc(Cl)cc3)C(Nc3ccc(Cl)cc3)=NC2=O)nc1C as the compound, how does the IC50 (Huh-7) read?
Its IC50 is over 128 µM.

What about the IC50 (HCT-116 [1]) of the same compound?
The IC50 was 8.28 µM.

What about the IC50 (MGC-803 [2]) of the same compound?
Its IC50 is 8.56 µM.

CC(=O)c1sc(N/N=C2/C=C(Nc3cccc(F)c3)C(Nc3cccc(F)c3)=NC2=O)nc1C was tested. Which IC50 (Huh-7) did it give?
Its IC50 is 58.8 µM.

And the IC50 (HCT-116 [1])?
The IC50 was 22.8 µM.

What about the IC50 (MGC-803 [2]) of the same compound?
Its IC50 is 21.4 µM.

What does the source list for CC(=O)c1sc(N/N=C2/C=C(Nc3cccc(C)c3)C(Nc3cccc(C)c3)=NC2=O)nc1C?
IC50 (Huh-7): > 128 µM; IC50 (HCT-116 [1]): > 128 µM; IC50 (MGC-803 [2]): > 128 µM

How did the IC50 (Huh-7) turn out when O=c1[nH]cc(F)c(=O)[nH]1 [FLUOROURACIL] was run?
Its IC50 is 5.63 µM.

And the IC50 (HCT-116 [1])?
The IC50 was 11.3 µM.

And the IC50 (MGC-803 [2])?
Its IC50 is 25.5 µM.
